Active and inactive are the calls of the source. The calls are words filed in the database; no cut-off is given here.
Key:
Bel-7402 [1] = assay: Antiproliferative activity against human Bel7402 cells at 1 uM after 72 hrs by MTT assay; type: functional, cell-based
Bel-7402 [2] = assay: Antiproliferative activity against human Bel7402 cells after 72 hrs by MTT assay; type: functional, cell-based; conditions: Bel-7402, 72 h
Summary of the method: (§1)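 MGC-803 and MCF-7 cells grown in DMEM (MCF-7 with 1× NEAA); Bel-7402 and K562 grown in RPMI 1640; all media with 10% FBS. Cells seeded at 3500/well, pre-incubated 24 h, then exposed to compounds in fresh medium (DMSO ≤0.25%) for 72 h at 37 °C. MTT read-out at 570 nm. Quadruplicate wells, repeated three times; means ± SD (n = 3).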

MCF7 [3] = assay: Antiproliferative activity against human MCF7 cells after 72 hrs by MTT assay; type: functional, cell-based; conditions: MCF7, 72 h; summary of the method: as §1
Bel-7402 [4] = assay: Cytotoxicity against human Bel7402 cells at 10 to 50 uM after 24 hrs by LDH assay; type: functional, cell-based
Summary of the method: (§2)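 Membrane integrity assay on MCF-7 and Bel-7402 cells seeded at ~5 × 10^3 per well for 24 h, then given compounds at 10, 20 or 50 μM. Culture medium collected and assayed with CytoTox-ONE LDH reagent for 10 min, followed by stop solution. Fluorescence read at Ex 560/Em 590 nm. Expressed as percentage of unstimulated cells.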

K562 = assay: Antiproliferative activity against human K562 cells after 72 hrs by MTT assay; type: functional, cell-based; conditions: K562, 72 h; summary of the method: as §1
MCF7 [5] = assay: Cytotoxicity against human MCF7 cells at 10 to 50 uM after 24 hrs by LDH assay; type: functional, cell-based; summary of the method: as §2
NCI-H460 = assay: Antiproliferative activity against human NCI-H460 cells after 48 hrs by MTT assay; type: functional, cell-based; conditions: NCI-H460, 48 h
Summary of the method: (§3)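 Colorimetric MTT assay. KB-3-1, NCI-H460 and Bel-7404 cells were seeded at 4000 cells/well; resistant KB/CP4, NCI-H460/MX20 and Bel-7404/CP20 were seeded at 7000 cells/well. Cells were pre-incubated 24 h at 37 °C, 5% CO2, then exposed to a compound concentration series for 48 h with DMSO ≤0.25%. Absorbance read at 570 nm. Quadruplicate wells, three repeats; means ± SD.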

[6] = Antiproliferative activity against human KB/CP4 cells after 48 hrs by MTT assay; type: functional, cell-based; conditions: KB/CP4, 48 h; summary of the method: as §3
KB 3-1 = assay: Antiproliferative activity against human KB-3-1 cells after 48 hrs by MTT assay; type: functional, cell-based; conditions: KB 3-1, 48 h; summary of the method: as §3
BEL-7404 tumor cell line = assay: Antiproliferative activity against human Bel7404 cells after 48 hrs by MTT assay; type: functional, cell-based; conditions: BEL-7404, 48 h; summary of the method: as §3
[7] = Antiproliferative activity against human BEL7404/CP20 cells after 48 hrs by MTT assay; type: functional, cell-based; conditions: BEL7404/CP20, 48 h; summary of the method: as §3
[8] = Antiproliferative activity against human NCI-H460/MX20 cells after 48 hrs by MTT assay; type: functional, cell-based; conditions: NCI-H460/MX20, 48 h; summary of the method: as §3
MGC-803 = assay: Antiproliferative activity against human MGC803 cells after 72 hrs by MTT assay; type: functional, cell-based; conditions: MGC-803, 72 h; summary of the method: as §1
[9] = Selectivity ratio of IC50 for human KB/CP4 cells to IC50 for human KB-3-1 cells
Mus musculus [10] = assay: Toxicity in Balb/c nude mouse xenografted with human MCF7 cells assessed as morphological changes in lungs at 20 mg/kg/day, iv for 4 weeks by hematoxylin and eosin staining based microscopic method; type: organism-based; conditions: in vivo, 672 h
Summary of the method: (§4)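 Male BALB/c nude mice aged six weeks received 1 × 10^6 MCF-7 cells subcutaneously in the right flank. After 7 d they were randomized and dosed 20 mg/kg iv once daily in 10% DMF/2% poloxamer/88% saline; saline control. Heart, liver, spleen, lung and kidney were fixed in 4% paraformaldehyde, paraffin-embedded, sectioned at 5 μm, H&E stained and examined microscopically.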

Mus musculus [11] = assay: Nephrotoxicity in Balb/c nude mouse xenografted with human MCF7 cells assessed as morphological changes in kidney at 20 mg/kg/day, iv for 4 weeks by hematoxylin and eosin staining based microscopic method; type: toxicity, organism-based; conditions: in vivo, 672 h; summary of the method: as §4
Mus musculus [12] = assay: Toxicity in Balb/c nude mouse xenografted with human MCF7 cells assessed as changes in body weight at 20 mg/kg/day, iv for 4 weeks measured once in 2 days during compound dosing; type: organism-based; conditions: in vivo
Summary of the method: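 Mice received 1 × 10^6 tumor cells subcutaneously in the right flank: MCF-7 in male BALB/c nude mice aged six weeks, H22 in male ICR mice aged five weeks. After 7 d they were randomized (six or eight per group). Dosing was 20 mg/kg iv daily in 10% DMF/2% poloxamer/88% saline for 21 or 28 days; saline control. Body weight was recorded every 2 days.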

Mus musculus [13] = assay: Hepatotoxicity in Balb/c nude mouse xenografted with human MCF7 cells assessed as morphological changes in liver at 20 mg/kg/day, iv for 4 weeks by hematoxylin and eosin staining based microscopic method; type: toxicity, organism-based; conditions: in vivo, 672 h
Summary of the method: (§5)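 Male BALB/c nude mice (6 weeks old) carrying subcutaneous MCF-7 xenografts (1 × 10^6 cells). Dosed iv 20 mg/kg daily for 28 days in 10% DMF/2% poloxamer/88% saline; six mice per group. Organs then fixed in 4% paraformaldehyde, paraffin-embedded, cut at 5 μm, stained with Harris hematoxylin and eosin-phloxine, and examined by light microscopy.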

Mus musculus [14] = assay: Cardiotoxicity in Balb/c nude mouse xenografted with human MCF7 cells assessed as morphological changes in heart at 20 mg/kg/day, iv for 4 weeks by hematoxylin and eosin staining based microscopic method; type: toxicity, organism-based; conditions: in vivo, 672 h; summary of the method: as §5
MCF7 [15] = assay: Antitumor activity against human MCF7 cells xenografted in Balb/c nude mouse assessed as tumor growth inhibition at 20 mg/kg/day, iv for 4 weeks relative to control; type: functional; conditions: 672 h, read-out: TGI
Summary of the method: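 Six-week-old male BALB/c nude mice received 1 × 10^6 MCF-7 cells subcutaneously in the right flank. After 7 d of tumor growth, mice were randomized into groups of six. Dosing was 20 mg/kg iv once daily for 28 days in 10% DMF/2% poloxamer/88% saline. Tumor volume (L × W²/2) and body weight were recorded every 2 days. Inhibition = (1 − mean treated/control tumor weight) × 100%.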

Mus musculus [16] = assay: Toxicity in Balb/c nude mouse xenografted with human MCF7 cells assessed as morphological changes in spleen at 20 mg/kg/day, iv for 4 weeks by hematoxylin and eosin staining based microscopic method; type: organism-based; conditions: in vivo, 672 h; summary of the method: as §4
[17] = Selectivity ratio of IC50 for human L02 cells to IC50 for human Bel7402 cells

IC50 (Bel-7402 [2]) [nM]	IC50 (MCF7 [3]) [nM]	IC50 (K562) [nM]	IC50 (NCI-H460) [µM]	IC50 (KB 3-1) [µM]	IC50 (BEL-7404 tumor cell line) [µM]	IC50 (MGC-803) [µM]	SMILES	Activity (Bel-7402 [1])	Activity (Bel-7402 [4])	Activity (MCF7 [5])	IC50 [6] [µM]	IC50 [7] [µM]	IC50 [8] [µM]	Ratio IC50 [9]	inhibition in vivo at 20 mg/kg/day (MCF7 [15]) [%]	further results
–	–	–	–	–	–	–	C=C1C(=O)[C@@]23[C@@H]4OC(C)(C)O[C@@]25OC[C@]2([C@@H](OS(C)(=O)=O)CCC(C)(C)[C@H]2[C@@H]5O)[C@@H]3CC[C@@H]14	Active	–	–	–	–	–	–	–	–
3430	11100	2790	19.2	16.7	16.2	5.58	C=C1C(=O)[C@]23[C@H](O)[C@H]1CC[C@H]2[C@]12C=CC(=O)C(C)(C)[C@H]1[C@H](O)[C@]3(O)OC2	Active	inactive	inactive	16.1	15.1	54	<1	–	–
2070	4130	1880	–	–	–	3.09	C=C1C(=O)[C@]23[C@H](OC(C)=O)[C@H]1CC[C@H]2[C@]12C=C[C@H](OC(C)=O)C(C)(C)[C@H]1[C@H](O)[C@]3(O)OC2	Active	–	–	–	–	–	–	–	–
450	180	1270	2.44	6.21	6.56	1.02	C=C1C(=O)[C@]23[C@H](OC(=O)c4cccc(C)c4)[C@H]1CC[C@H]2[C@]12C=CCC(C)(C)[C@H]1[C@H](O)[C@]3(O)OC2	–	–	–	1.01	3.42	14.2	<1	–	Ratio IC50 [17]: 14.58
3660	1490	7980	–	–	–	3.61	C=C1C(=O)[C@@]23[C@@H]4OC(C)(C)O[C@@]25OC[C@]2(C=CCC(C)(C)[C@H]2[C@@H]5O)[C@@H]3CC[C@@H]14	Active	–	–	–	–	–	–	–	–
5410	17900	4330	20.5	13.2	17.9	9.06	C=C1C(=O)[C@]23[C@H](O)[C@H]1CC[C@H]2[C@@]12CO[C@]3(O)[C@@H](O)[C@@H]1C(C)(C)CC[C@@H]2O [ORIDONIN]	–	inactive	inactive	10.8	17.2	25.9	–	58.9	Activity (Mus musculus [10]): Non-Toxic; Activity (Mus musculus [11]): Non-Toxic; Ratio IC50 [17]: 6; Activity (Mus musculus [12]): Non-Toxic; Activity (Mus musculus [13]): Non-Toxic; Activity (Mus musculus [14]): Non-Toxic; Activity (Mus musculus [16]): Non-Toxic
–	–	–	–	–	–	–	O=P1(N(CCCl)CCCl)NCCCO1 (centres undefined) [CYCLOPHOSPHAMIDE ANHYDROUS]	–	–	–	–	–	–	–	64.6	–

SMILES	IC50 (Bel-7402 [2]) [nM]	IC50 (MCF7 [3]) [nM]	IC50 (K562) [nM]	IC50 (NCI-H460) [µM]	IC50 (KB 3-1) [µM]	IC50 (BEL-7404 tumor cell line) [µM]	IC50 (MGC-803) [µM]	Activity (Bel-7402 [1])	Activity (Bel-7402 [4])	Activity (MCF7 [5])	IC50 [6] [µM]	IC50 [7] [µM]	IC50 [8] [µM]	Ratio IC50 [9]	inhibition in vivo at 20 mg/kg/day (MCF7 [15]) [%]	further results
C=C1C(=O)[C@]23[C@H](O)[C@H]1CC[C@H]2[C@]12C=CCC(C)(C)[C@H]1[C@H](O)[C@]3(O)OC2	1590	1990	220	2.69	5.16	3.91	1.22	Active	inactive	inactive	2.98	4.98	11.1	<1	61.6	Activity (Mus musculus [10]): Non-Toxic; Activity (Mus musculus [11]): Non-Toxic; Activity (Mus musculus [12]): Non-Toxic; Activity (Mus musculus [13]): Non-Toxic; Activity (Mus musculus [14]): Non-Toxic; Activity (Mus musculus [16]): Non-Toxic
C=C1C(=O)[C@@]23[C@@H]4OC(C)(C)O[C@@]25OC[C@]2([C@@H]6O[C@@H]6CC(C)(C)[C@H]2[C@@H]5O)[C@@H]3CC[C@@H]14	1320	1580	1660	–	–	–	1.42	Active	–	–	–	–	–	–	–	–

Source: ChEMBL document CHEMBL3997810, “A Novel Potent Anticancer Compound Optimized from a Natural Oridonin Scaffold Induces Apoptosis and Cell Cycle Arrest through the Mitochondrial Pathway” (J Med Chem, 2017)
